# Laboratory results as given in ChEMBL document CHEMBL1909619, “Synthesis and Toll-like receptor 4 (TLR4) activity of phosphatidylinositol dimannoside analogues” (J Med Chem, 2011).
# The source made the active and inactive calls. The rule behind the calls is not given here.
# What was measured:
# [1] = biological target: T1, Toll-like receptor 4 (Mus musculus) (UniProt Q9QUK6); assay: Agonist activity at TLR4 in thioglycollate-elicited mouse peritoneal macrophages assessed as induction of IL-6 production in after 18 hrs by ELISA; format: functional
# T1 sequence (whole entry): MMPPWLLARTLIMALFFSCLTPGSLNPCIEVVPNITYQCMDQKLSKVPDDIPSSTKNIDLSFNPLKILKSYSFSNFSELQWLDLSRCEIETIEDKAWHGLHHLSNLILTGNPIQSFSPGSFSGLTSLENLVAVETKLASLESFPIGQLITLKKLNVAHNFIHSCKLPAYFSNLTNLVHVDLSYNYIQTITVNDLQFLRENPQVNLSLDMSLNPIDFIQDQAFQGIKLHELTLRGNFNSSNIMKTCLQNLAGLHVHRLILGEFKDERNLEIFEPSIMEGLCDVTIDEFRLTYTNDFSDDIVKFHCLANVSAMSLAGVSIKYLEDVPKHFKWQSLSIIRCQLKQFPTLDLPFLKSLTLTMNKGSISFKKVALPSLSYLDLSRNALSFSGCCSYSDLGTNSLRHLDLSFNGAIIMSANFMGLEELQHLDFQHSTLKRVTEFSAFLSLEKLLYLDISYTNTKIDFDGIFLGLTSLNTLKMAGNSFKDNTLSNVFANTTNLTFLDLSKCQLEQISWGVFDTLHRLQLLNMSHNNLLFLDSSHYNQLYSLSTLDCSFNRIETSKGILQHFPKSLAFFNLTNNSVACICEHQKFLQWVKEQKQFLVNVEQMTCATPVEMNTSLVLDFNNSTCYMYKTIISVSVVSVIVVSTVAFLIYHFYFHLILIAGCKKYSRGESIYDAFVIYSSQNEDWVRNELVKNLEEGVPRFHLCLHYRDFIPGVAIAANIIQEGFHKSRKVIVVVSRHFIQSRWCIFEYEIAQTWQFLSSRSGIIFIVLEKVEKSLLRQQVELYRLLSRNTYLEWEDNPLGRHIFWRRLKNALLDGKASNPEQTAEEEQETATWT
# Method in brief: (§1)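 Thioglycollate-elicited mouse peritoneal macrophages were plated at 2×10^5 cells/well in RPMI-1640 with 10% fetal calf serum and penicillin-streptomycin. They were incubated 18 h at 37°C, 5% CO2 with compound, with or without 10 ng/ml LPS. IL-6 in the supernatant was measured by ELISA. Data are representative of at least two replicate experiments, and significance was tested by ANOVA.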
# [2] = biological target: T1, Toll-like receptor 4 (Mus musculus); assay: (§2) Inhibition of LPS-induced TLR4 activation in thioglycollate-elicited mouse peritoneal macrophages assessed as inhibition of IL-6 production after 18 hrs by ELISA; method in brief: as §1
# Toll-like receptor 4 = biological target: T2, Toll-like receptor 4 (Mus musculus, UniProt Q9QUK6); assay: as §2; method in brief: as §1
# T2 sequence (Q9QUK6 whole entry): T1 sequence (whole entry)
# [3] = Cytotoxicity against mouse peritoneal macrophages assessed as cell viability by trypan blue exclusion assay; format: cell-based; settings: peritoneal macrophage cell
# Method in brief: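 Thioglycollate-elicited mouse peritoneal macrophages were plated at 2×10^5 cells/well in supplemented RPMI-1640. They were exposed to compound, with or without 10 ng/ml LPS, for 18 h at 37°C, 5% CO2. Viability was then scored by trypan blue exclusion.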
# Macrophage = assay: Induction of IL-6 production in TLR4-deficient mouse macrophages; format: functional, cell-based
# [4] = biological target: Toll-like receptor 4 (Homo sapiens) (UniProt O00206); assay: Partial agonist activity at TLR4 transfected in Sf9 insect cells assessed as inhibition of LPS-mediated sTLR4/MD2 homodimerization after 1 hr by native PAGE; format: functional, cell-based
# Chain of Toll-like receptor 4 (Homo sapiens) (O00206 whole entry, the tested form may be a part): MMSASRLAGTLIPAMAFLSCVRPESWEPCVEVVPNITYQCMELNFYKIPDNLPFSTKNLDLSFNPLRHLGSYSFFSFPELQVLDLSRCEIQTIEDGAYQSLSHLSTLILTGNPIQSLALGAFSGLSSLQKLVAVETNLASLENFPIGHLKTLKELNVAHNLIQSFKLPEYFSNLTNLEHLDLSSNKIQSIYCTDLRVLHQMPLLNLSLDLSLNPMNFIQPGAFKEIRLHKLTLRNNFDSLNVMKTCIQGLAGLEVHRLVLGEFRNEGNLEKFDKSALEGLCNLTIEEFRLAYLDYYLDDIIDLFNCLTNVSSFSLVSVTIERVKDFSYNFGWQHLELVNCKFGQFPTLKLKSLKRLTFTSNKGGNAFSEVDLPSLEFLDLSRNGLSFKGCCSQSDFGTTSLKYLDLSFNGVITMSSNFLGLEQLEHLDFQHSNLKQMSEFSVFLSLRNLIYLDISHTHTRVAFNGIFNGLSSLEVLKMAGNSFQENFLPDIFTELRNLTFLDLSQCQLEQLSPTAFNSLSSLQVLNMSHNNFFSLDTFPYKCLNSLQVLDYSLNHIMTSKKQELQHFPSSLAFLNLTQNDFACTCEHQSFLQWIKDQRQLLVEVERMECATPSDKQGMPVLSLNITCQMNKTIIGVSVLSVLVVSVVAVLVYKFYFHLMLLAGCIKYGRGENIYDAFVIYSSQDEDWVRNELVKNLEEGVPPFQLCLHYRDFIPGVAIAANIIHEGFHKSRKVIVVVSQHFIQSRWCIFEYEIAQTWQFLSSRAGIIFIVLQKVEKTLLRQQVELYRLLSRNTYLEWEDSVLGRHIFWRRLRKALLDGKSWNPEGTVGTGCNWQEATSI
# Method in brief: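 The sTLR4 ectodomain/MD-2 complex was co-expressed in Hi5 insect cells from baculovirus made in SF9 cells. It was purified by Ni-NTA and Strep-Tactin affinity, tag removal with thrombin, and size exclusion. After 1 h at room temperature, the mixture was resolved by native PAGE on a 4–20% gel at pH 8.8.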
# Sf9 [5] = assay: Binding affinity at MD1 transfected in Sf9 insect cells after 1 hr by native PAGE; format: cell-based
# Method in brief: (§3)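 MD-1 was expressed by baculovirus and purified by Ni-NTA affinity, anion exchange and gel filtration. It was combined with compound and then LPS in 20 mM Hepes pH 7.4/150 mM NaCl. After 1 h at room temperature, the mixture was analysed by native PAGE on a 4–20% gradient gel at pH 8.8.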
# Sf9 [6] = assay: Competitive binding affinity at MD1 transfected in Sf9 insect cells after 1 hr by native PAGE in presence of LPS; format: cell-based; method in brief: as §3
# [7] = biological target: T1, Toll-like receptor 4 (Mus musculus); assay: Enhancement of LPS-induced TLR4 activation in mouse peritoneal macrophages assessed as IL-6 production at 0.6 to 19.2 uM after 18 hrs by ELISA; method in brief: as §1
Activity [1] [pg/mL],inhibition [2],IC50 (Toll-like receptor 4) [µM],Activity [4],Activity [7],Structure (SMILES),Activity [3],Activity (Macrophage),Activity (Sf9 [5]),Activity (Sf9 [6])
1460,Dose-dependent effect,30.3,,,CCCCCCCCCCCCCCCCO[C@H](COC(=O)CCCCCCCCCCCCCCC)COP(=O)(O)O[C@@H]1[C@H](O[C@H]2O[C@H](CO)[C@@H](O)[C@H](O)[C@@H]2O)[C@H](O)[C@@H](O)[C@H](O)[C@H]1O[C@H]1O[C@H](CO)[C@@H](O)[C@H](O)[C@@H]1O,Non-toxic,,,
923,,42.8,,,CCCCCCCCCCCCCCCCO[C@H](COC(=O)CCCCCCCCCCCCCCC)COP(=O)(O)OC(CO[C@H]1O[C@H](CO)[C@@H](O)[C@H](O)[C@@H]1O)CO[C@H]1O[C@H](CO)[C@@H](O)[C@H](O)[C@@H]1O,Non-toxic,,,
664,,22.7,,,CCCCCCCCCCCCCCCC(=O)N[C@H](COC(=O)CCCCCCCCCCCCCCC)COP(=O)(O)O[C@@H]1[C@H](O[C@H]2O[C@H](CO)[C@@H](O)[C@H](O)[C@@H]2O)[C@H](O)[C@@H](O)[C@H](O)[C@H]1O[C@H]1O[C@H](CO)[C@@H](O)[C@H](O)[C@@H]1O,Non-toxic,,,
1130,,28.8,,,CCCCCCCCCCCCCCCCOC[C@H](COP(=O)(O)O[C@@H]1[C@H](O[C@H]2O[C@H](CO)[C@@H](O)[C@H](O)[C@@H]2O)[C@H](O)[C@@H](O)[C@H](O)[C@H]1O[C@H]1O[C@H](CO)[C@@H](O)[C@H](O)[C@@H]1O)OC(=O)CCCCCCCCCCCCCCC,Non-toxic,,,
817,,40.2,Active,,CCCCCCCCCCCCCCCC(=O)OC[C@H](COP(=O)(O)O[C@@H]1[C@H](O[C@H]2O[C@H](CO)[C@@H](O)[C@H](O)[C@@H]2O)[C@H](O)[C@@H](O)[C@H](O)[C@H]1O[C@H]1O[C@H](CO)[C@@H](O)[C@H](O)[C@@H]1O)OC(=O)CCCCCCCCCCCCCCC,Non-toxic,inactive,Active,Dose-dependent effect
275,,,,Active,CCCCCCCCCCCCCCCCO[C@H](COC(=O)CCCCCCCCCCCCCCC)COP(=O)(O)O[C@@H]1[C@H](O[C@H]2O[C@H](COC(=O)CCCCCCCCCCCCCCC)[C@@H](O)[C@H](O)[C@@H]2O)[C@H](O)[C@@H](O)[C@H](O)[C@H]1O[C@H]1O[C@H](CO)[C@@H](O)[C@H](O)[C@@H]1O,Non-toxic,,,
143,,12.9,,,CCCCCCCCCCCCCCCC(=O)OC[C@H](COP(=O)(O)OC(CO[C@H]1O[C@H](CO)[C@@H](O)[C@H](O)[C@@H]1O)CO[C@H]1O[C@H](CO)[C@@H](O)[C@H](O)[C@@H]1O)OC(=O)CCCCCCCCCCCCCCC,Non-toxic,,,
494,,23.3,,,CCCCCCCCCCCCCCCCOC[C@H](COP(=O)(O)O[C@@H]1[C@H](O[C@H]2O[C@H](CO)[C@@H](O)[C@H](O)[C@@H]2O)[C@H](O)[C@@H](O)[C@H](O)[C@H]1O[C@H]1O[C@H](CO)[C@@H](O)[C@H](O)[C@@H]1O)OCCCCCCCCCCCCCCCC,Non-toxic,,,
